Experimental data collected from several papers.
Protocols differ between the studies behind these lines.
SLC6A2: Sodium-dependent noradrenaline transporter (SLC6A2, Homo sapiens, UniProt P23975)
MPO: Myeloperoxidase (MPO, Homo sapiens, UniProt P05164)

O[C@@H]1[C@H](O)[C@@H]2C[C@@H]2[C@H]1n1cnc2c(NCCC3CC3)ncnc21  inhibition (SLC6A2; transporter uptake, inhibitor, radiometric; HEK293; 10 µM): 0%
C1=C/COCc2cc(ccc2OCCN2CCCC2)Nc2nccc(n2)-c2cccc(c2)COC/1  remaining signal (Tyrosine-protein kinase Fgr (FGR, Homo sapiens, UniProt P09769); cell-free assay; 0.1 µM): 96%
N#CC[C@@]12C[C@@H]1[C@@H](n1cnc3c(NCCCCCCc4ccccc4)nc(I)nc31)[C@H](O)[C@@H]2O  inhibition (SLC6A2; transporter uptake, inhibitor, radiometric; HEK293; 10 µM): 0%
NC/C(=C\F)COc1cccc(Cn2c(=S)[nH]c(=O)c3[nH]cnc32)c1  inhibition (MPO; enzyme activity, inhibitor, fluorescence; 1.4 nM): 17.2%
COc1ccc2oc(-c3ccc4nc(N)oc4c3)c/c(=N\c3ccccc3NC(=O)CCN)c2c1  remaining binding (Fibroblast growth factor receptor 1 (FGFR1, Homo sapiens, UniProt P11362, V561M); binding; 1 µM): 97%
CCCCC(=O)Nc1ccc(-c2ccc3ncn(CCC)c(=O)c3c2)cn1  remaining binding (Peripheral plasma membrane protein CASK (CASK, Homo sapiens, UniProt O14936); binding, competition with immobilised ligand; 0.5 µM): 100%
COc1ccc(Cl)cc1-c1cc(=O)[nH]c(=S)n1CC(N)=O  inhibition (MPO; enzyme activity, inhibitor, fluorescence; 0.5556 µM): 87.6%
Cc1cc(O)c(-c2ccc([C@@H](C)CN(C)C)cc2)c2c1[nH]c(=O)c1sccc12  inhibition (Extracellular serine/threonine protein kinase FAM20C (FAM20C, Homo sapiens, UniProt Q8IXL6); cell-free assay, inhibitor; 0.1 µM, lysate): -0.829%
CC(=O)N[C@H](CCCNC(=N)N)C(=O)N[C@H]1CSSC[C@@H](C(N)=O)NC(=O)[C@H](Cc2c[nH]c3ccccc23)NC(=O)[C@H](CCCNC(=N)N)NC(=O)[C@@H](Cc2ccccc2)NC(=O)[C@H](Cc2c[nH]cn2)NC(=O)[C@H](CCC(=O)O)NC1=O  Emax (Melanocortin receptor 4 (MC4R, Homo sapiens, UniProt P32245); cAMP, agonist; CHO-K1): 100%
CNc1nc(I)nc2c1ncn2[C@H]1[C@H](O)[C@H](O)[C@]2(CC#N)C[C@H]12  inhibition (SLC6A2; ligand displacement, radioligand; 10 µM): -6%
CC(C)[C@@H](CN1CCc2ccccc2C1)NC(=O)c1ccc(F)cc1  inhibition (Kappa-type opioid receptor (Oprk1, Mus musculus, UniProt P33534); ligand displacement, radioligand; 10 µM): 75.7%
OC[C@@]12C[C@@H]1[C@@H](n1cnc3c(N[C@@H](C4CCC4)C4CC4)nc(C#Cc4ccc(Cl)s4)nc31)[C@H](O)[C@@H]2O  inhibition (SLC6A2; ligand displacement, radioligand; 10 µM): 90%
CC(C)OCCn1c(=S)[nH]c(=O)c2[nH]ccc21  remaining activity (MPO; enzyme activity, inhibitor; 0.3125 µM): 67.4%
